Blank lines part the entries; values can stand above or below the compound they belong to.
How the values were obtained:
estrogenic potency = details: cited from earlier work
arylsulfatase = assay: Arylsulfatase inhibition assay; format: biochemical, Helix pomatia; details: for type of inhibition of arylsulfatase: Lineweaver–Burk plot; for reversibility of inhibition of arylsulfatase: enzyme activity vs enzyme concentration at four inhibitor concentrations
β-glucuronidase = assay: β-Glucuronidase inhibition assay; format: biochemical, H. pomatia; details: for reversibility of inhibition of β-glucuronidase: enzyme activity vs enzyme concentration at four inhibitor concentrations
How it was run: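 H. pomatia β-glucuronidase (type H-1), stock 10 U/mL in 0.5 M Tris-HCl pH 7.0. Incubated 1 h at 37 °C in 0.1 M phosphate buffer pH 7.0 with pNPG (5 mM stock) and test compound or water control. Stopped with 0.5 M NaOH; pNP read at 400 nm. Final H2O2 1–10,000 μM; NaClO and PAA 1–1000 μM. Triplicates; % inhibition relative to control without test compound.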

SMILES: CCCCC(CC)COC(=O)c1ccccc1C(=O)OCC(CC)CCCC (stereo not shown) [DEHP, di-2-(ethylhexyl) phthalate]
- estrogenic potency (estrogenic potency): 10^–7

- type of inhibition of arylsulfatase (arylsulfatase): competitive
- reversibility of inhibition of arylsulfatase (arylsulfatase): reversible
- inhibition of arylsulfatase under weak alkaline condition (in words) (arylsulfatase; pH 8): reduced inhibition
- differences in the inhibition of arylsulfatase across pH (in words) (arylsulfatase; pH range of 5–7): no significant differences
- inhibition on β-glucuronidase (in words) (β-glucuronidase; pH 7.0, tested 1-10,000 μM): no inhibition
SMILES: OO [H2O2, hydrogen peroxide]

- reversibility of inhibition of arylsulfatase (arylsulfatase): irreversible
- IC50 (arylsulfatase; read-out: IC50 on arylsulfatase at pH 5.0, pH 5.0): 7.64 ± 0.61 µM
- reversibility of inhibition of β-glucuronidase (β-glucuronidase): irreversible
SMILES: OCl [hypochlorite]

SMILES: CC(=O)OO [PAA, peracetic acid]
- type of inhibition of arylsulfatase (arylsulfatase): noncompetitive
- reversibility of inhibition of arylsulfatase (arylsulfatase): reversible
- inhibition of arylsulfatase at pH 8 (in words) (arylsulfatase; pH 8, concentration below 1 mM): nearly no inhibition
- type of inhibition of β-glucuronidase (β-glucuronidase; Lineweaver–Burk plot): noncompetitive
- reversibility of inhibition of β-glucuronidase (β-glucuronidase): reversible
- maximum inhibition degree on β-glucuronidase (β-glucuronidase; pH 7.0, tested up to 1000 μM): about 60%

SMILES: [Cd] [cadmium]
- estrogenic potency (in words) (estrogenic potency): no estrogenic potency at all

From paper PMC8014925 (ACS Omega, 2021)
